Assay outcomes (PubChem BioAssay)
ADAM10 inh: inhibits human ADAM10; O14672; hit rate 0.62% among 370,000; inhibition, % at 7 µM; recombinant ADAM10, EDANS/DABCYL FRET peptide cleavage, 3 h;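 active = inhibition above a per-campaign cutoff equal to the mean of compounds falling between control-based bounds plus 3 SD, cut at about 20% in these data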
DDE Tn7 FP inh: inhibitors of Tn7 peptide binding to human fibrin DD(E) | P02675 | FP displacement of FITC-Tn7 peptide from fibrin DD(E); 0% = median of compound wells per plate | inhibition, % at 8.3 µM | hit rate 0.13% among 370,000;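 active = inhibition above the mean of compounds falling within the control limits plus 3 SD of them, cut at about 14% in these data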
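Assay system: human fibrin DD(E) protein / Input: 2 µM fibrin DD(E) / Benchmarks: high control of 10 µM Aha-Tn7 peptide / Measured by: fluorescence polarization of the labelled Tn7 tracer / Medium: Tris buffer with calcium and detergent, pH 7.8 / Timing: 10 min compound pre-incubation, 3 h probe incubation at room temperature / Repeats: one replicate per compound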
MT1-MMP act inh: inhibitors of human MT1-MMP activation. GFP/RFP ratio change, % at 20 µM. hit rate 0.061% among 360,000. P50281. HT1080 RFP-PRO-GFP cells, GFP/RFP ratio fluorescence, overnight; percent of plate control window, DMSO zero;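 active = GFP/RFP ratio change of at least 30% with cell ATP level not reduced by more than half and red fluorescence within 50% of control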
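Material – HT1080 RFP-PRO-GFP cells · Control set – DMSO wells and RFP-L50D-GFP cells · Incubation – overnight cell settling, then overnight compound exposure, 37 °C, 5% CO2 · Compound dosing – single-point 20 µM compound, 1% DMSO · Read-out – GFP/RFP fluorescence ratio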
ADAM17 inh: ADAM17 inhibition, QFRET primary screen | P78536 | recombinant ADAM17, EDANS/DABCYL FRET peptide cleavage | inhibition, % at 6.95 µM | hit rate 0.83% among 370,000 | AID 720648;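 active = inhibition above the mean of compounds lying between control limits plus 3 SD, set per campaign, cut at about 8.5% in these data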
Target sequence (P78536 215-824 limits assumed): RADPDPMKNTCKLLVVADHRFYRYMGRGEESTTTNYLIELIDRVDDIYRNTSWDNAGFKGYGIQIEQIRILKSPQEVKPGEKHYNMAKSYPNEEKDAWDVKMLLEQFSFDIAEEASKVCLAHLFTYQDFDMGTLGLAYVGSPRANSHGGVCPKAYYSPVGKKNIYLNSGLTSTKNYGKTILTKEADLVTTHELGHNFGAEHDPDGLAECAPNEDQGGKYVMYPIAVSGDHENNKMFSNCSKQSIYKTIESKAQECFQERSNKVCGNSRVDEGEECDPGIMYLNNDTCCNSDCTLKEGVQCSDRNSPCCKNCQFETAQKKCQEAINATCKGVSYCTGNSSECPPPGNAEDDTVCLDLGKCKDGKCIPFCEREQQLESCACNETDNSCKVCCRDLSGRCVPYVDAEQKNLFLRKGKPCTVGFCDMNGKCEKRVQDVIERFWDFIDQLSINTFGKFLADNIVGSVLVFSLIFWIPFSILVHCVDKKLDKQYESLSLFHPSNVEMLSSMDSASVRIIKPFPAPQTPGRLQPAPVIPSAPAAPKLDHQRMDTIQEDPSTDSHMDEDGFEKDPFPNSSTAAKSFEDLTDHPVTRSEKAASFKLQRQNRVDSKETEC
Tn6 DDE FP: DD(E)-Tn6 binding inhibition, primary FP screen; inhibition, % at 8.3 µM; hit rate 0.21% among 370,000; Fibrin DD(E) TRITC-Tn6 fluorescence polarization displacement; P02675;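 active = inhibition above a per-campaign cutoff: mean of compounds within control limits plus 3 SD, cut at about 15% in these data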
ADAM10 counter: inhibits human ADAM10 in ADAM17 exosite counter-screen; shares compounds with ADAM17 inh; recombinant ADAM10, EDANS/DABCYL FRET peptide cleavage, 3 h; inhibition, % at 6.95 µM; hit rate 47% among 2,900;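 active = mean inhibition over the triplicate runs exceeds the activity threshold set in the earlier primary screen, cut at about 20% in these data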
ADAM17 confirm: confirmation of inhibitors of human ADAM17 | shares compounds with ADAM17 inh | recombinant ADAM17, EDANS/DABCYL QFRET peptide cleavage | inhibition, % at 6.95 µM | hit rate 65% among 2,900 | AID 743257;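 active = mean inhibition across replicates above the hit cutoff set in the primary screen, cut at about 8.5% in these data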
Of the large screens only hits and unclear results are named; the others gave an inactive call (follow-up assays come after a bar, where shown). An excerpt weighted towards active compounds, which were near 1.6% of everything screened.

C=CCC[C@H](Cc1ccc(F)cc1)C(=O)OC[C@@H](NC(=O)[C@@H](CC=C)CC(=O)N(CCO)Cc1ccccc1)C(C)(C)C	ADAM17 inh 12 | ADAM10 counter 38 | ADAM17 confirm 19
Cc1ccc(S(=O)(=O)N(C(=O)c2ccncc2)c2ccc(OC(=O)c3ccncc3)c3ccccc23)cc1	ADAM17 inh 8.9 | ADAM10 counter 37 | ADAM17 confirm 19
COc1ccccc1NC(=O)c1c([N+](=O)[O-])c(C(C)(C)C)nn1C	ADAM17 inh 8.6 | ADAM10 counter inactive | ADAM17 confirm inactive
COC(=O)[C@]12C[C@H](CC(=O)N3CCSCC3)C(=O)N(Cc3ccccc3)C1=C[C@H](COCc1ccccc1)O[C@@H]2C	none (no result: MT1-MMP act inh)
CCOc1ccc(CN(C)Cc2cc(=O)oc3c(C)c(C)ccc23)cc1OC	ADAM17 inh 9.4 | ADAM10 counter inactive | ADAM17 confirm inactive
Cn1cccc1Cc1nnc(SCC(=O)Nc2ccc(F)cc2)n1-c1ccc(F)cc1	none
CCN1C(=O)[C@@H]2[C@@H](c3ccc(SC4CCCCC4)c(OC)c3)N3CCCC[C@@]3(C(=O)OC)[C@@H]2C1=O	none
CC(=O)N[C@@H]1C[C@@H]2O[C@@H](CO)CC[C@@H]2O[C@@H]1CCc1ccc(C#CC2(O)CCCC2)cc1	none (no result: MT1-MMP act inh)
CCOc1ccc(-c2[nH]ncc2-c2ccc(Cl)cc2)c(O)c1	ADAM17 inh 9.9 | ADAM10 counter inactive | ADAM17 confirm 11.6
Cc1c(C(=O)NCc2ccc(F)cc2)sc(=O)n1Cc1ccc(Cl)c(Cl)c1	none
COCCCNC(=O)C[C@H]1C[C@@]2(C(=O)OC)C(=C[C@H](COCc3ccccc3)O[C@@H]2C)N(Cc2ccco2)C1=O	none (no result: MT1-MMP act inh)
COC(=O)[C@@]1(Cc2ccc(F)cc2)[C@H]2c3cc(C(=O)N(C)C)n(Cc4ccccc4)c3C[C@H]2CN1C(=O)c1ccccc1	ADAM17 inh 9.4 (no result: MT1-MMP act inh) | ADAM10 counter inactive | ADAM17 confirm inactive
CCc1nc2ccc(C(=O)Nc3ccc4c(c3)OCC(=O)N4)cn2c1N(CC)Cc1cccc(Br)c1	ADAM17 inh 9.1 | ADAM10 counter inactive | ADAM17 confirm 11.9
C[C@H](CO)N1C[C@H](C)[C@@H](CN(C)C)Oc2c(NC(=O)CCC(F)(F)F)cccc2C1=O	ADAM17 inh 10.0 | ADAM10 counter inactive | ADAM17 confirm inactive
CCCC(=O)N1CCC[C@]2(CC[C@H](CCC(=O)OCC)O2)C1	none (no result: MT1-MMP act inh)
COC(=O)[C@H](C(C)C)N(CCc1cn(Cc2ccc(C)cc2)nn1)S(=O)(=O)c1ccccc1Br	ADAM17 inh 10.6 (no result: MT1-MMP act inh) | ADAM10 counter 24.0 | ADAM17 confirm 17.4
Cc1c(NC(=O)c2cccc(NC(=O)c3ccco3)c2)cccc1C(=O)O	ADAM17 inh 9.0 | ADAM10 counter inactive | ADAM17 confirm inactive
COc1cc(C=C(c2nc3ccccc3s2)c2nc3ccccc3s2)ccc1O	ADAM17 inh 9.6 | ADAM10 counter 20.1 | ADAM17 confirm 13.6
CC(c1ccccc1)n1c(SCC(=O)N2CC(=O)Nc3ccccc32)nc2ccccc2c1=O (configuration not stated)	ADAM17 inh 8.9 | ADAM10 counter 37 | ADAM17 confirm 16
CCCNC(=O)c1cc(C2CCCN(S(=O)(=O)c3cccc4cccnc34)C2)on1 (configuration not stated)	none
Cc1ccc(S(=O)(=O)Nc2nc(C)c(NC(=O)OCCCl)s2)cc1	ADAM17 inh 8.9 | ADAM10 counter inactive | ADAM17 confirm inactive
CC(C)(C)c1ccc(OCCC(=O)OCC(=O)N2c3ccccc3NC(=O)C2(C)C)cc1	ADAM17 inh 11.0 | ADAM10 counter 39.0 | ADAM17 confirm 15.8
COC(=O)C1CN(Cc2cn(Cc3ccc(Cl)cc3)nn2)CCS(=O)(=O)N1Cc1ccc(Cl)cc1 (configuration not stated)	none (no result: MT1-MMP act inh)
O=C(COC(=O)c1ccco1)Nc1ccc2c(c1)OCO2	ADAM17 inh 9.6 | ADAM10 counter inactive | ADAM17 confirm inactive
CC(=O)Nc1ccc(SC[C@H](CC(C)C)N2CCN(CCc3ccccc3)CCC2=O)cc1	ADAM17 inh 9.0 | ADAM10 counter inactive | ADAM17 confirm inactive
Nc1ccc2c3c(cccc13)C(=O)N(c1ccccc1)C2=O	none
C[C@H](CO)N1C[C@H](C)[C@@H](CN(C)S(=O)(=O)c2ccc(F)cc2)Oc2c(NC(=O)c3ccncc3)cccc2C1=O	ADAM17 inh 10.3 | ADAM10 counter inactive | ADAM17 confirm inactive
COc1ccc(C)cc1N(C(=O)c1ccccc1)c1nc2ccccc2s1	ADAM17 inh 9.9 | ADAM10 counter 26 | ADAM17 confirm 18
COc1ccc(NS(=O)(=O)c2cc(OC)ccc2NC(=O)c2cc(C)oc2C)cc1	ADAM17 inh 8.8 | ADAM10 counter inactive | ADAM17 confirm inactive
CCOc1ccc(CCN2C(=S)N([C@@H](Cc3ccc(O)cc3)CN3CCC[C@@H]3CN3C(=S)NC[C@@H]3Cc3ccccc3)C[C@@H]2Cc2ccc(O)cc2)cc1	ADAM17 inh 12 | ADAM10 counter inactive | ADAM17 confirm 8.8
COc1ccc(NS(=O)(=O)c2cc(NC(=O)CCSc3ccccc3)ccc2OC)cc1	ADAM17 inh 10 | ADAM10 counter 42 | ADAM17 confirm 22
CCN(c1cccc(C(F)(F)F)c1)S(=O)(=O)c1ccc2c(c1)CCN2C(C)=O	ADAM17 inh 8.7 | ADAM10 counter 20.3 | ADAM17 confirm 10.7
CCCCNC(=S)N/N=C/c1ccccc1F	none
O=C(COc1cccc2ccccc12)Nc1cc(Cl)ccc1C(=O)O	ADAM17 inh 13.0 | ADAM10 counter inactive | ADAM17 confirm inactive
CCOc1ccc(C(=O)Nc2nnc(NC(=S)Nc3ccccc3)s2)cc1	none
CCSc1nsc(NC(=O)Nc2ccccc2F)n1	none
CC(C)N1CCC1(C)C(=O)Nc1ccccc1OC(F)F (configuration not stated)	ADAM17 inh 9.9 | ADAM10 counter inactive | ADAM17 confirm inactive
C=CCN1C=C(C(=O)OCC)C(=O)CC1	none (no result: MT1-MMP act inh)
CCCn1c(C(C)Nc2nc(-c3cccc(Br)c3)cs2)nc2ccccc21 (configuration not stated)	none
COC(=O)[C@]12C[C@H](CC(=O)N3CCC(c4ccccc4)CC3)C(=O)N(Cc3ccccc3)C1=C[C@H](C(C)C)O[C@@H]2C1CC1	none (no result: MT1-MMP act inh)
Cc1cc(C)c(NC(=O)COC(=O)c2cc([N+](=O)[O-])ccc2N2CCOCC2)c(C)c1	none (no result: MT1-MMP act inh)
COc1ccccc1NC(=O)C1=C(C)Nc2nc(-c3cccs3)nn2C1c1cccc(O)c1 (configuration not stated)	none
